Results reported in ChEMBL document CHEMBL2384941, “A small molecule inhibitor of fungal histone acetyltransferase Rtt109” (Bioorg Med Chem Lett, 2013).
Calls of active or inactive are those of the source. The rule behind the calls is not given here.

Columns and labels:
[1] = test system: Rtt109 (Saccharomyces cerevisiae); assay: Inhibition of Vps75-stimulated recombinant Saccharomyces cerevisiae 6xHis-tagged histone acetyltransferase Rtt109 using H3n21 peptide and acetyl-coenzyme A as substrate assessed as release of CoA at 0.3 to 10 uM preincubated for 5 mins with H3n21 followed by acetyl-coenzyme A addition measured …
[2] = target: T1, Lysine-specific demethylase 4A (Homo sapiens, UniProt O75164); assay: Inhibition of JMJD2A tudor domain (unknown origin) using histone H4 peptide trimethylated on lysine 20 as substrate
T1 sequence (O75164 whole entry): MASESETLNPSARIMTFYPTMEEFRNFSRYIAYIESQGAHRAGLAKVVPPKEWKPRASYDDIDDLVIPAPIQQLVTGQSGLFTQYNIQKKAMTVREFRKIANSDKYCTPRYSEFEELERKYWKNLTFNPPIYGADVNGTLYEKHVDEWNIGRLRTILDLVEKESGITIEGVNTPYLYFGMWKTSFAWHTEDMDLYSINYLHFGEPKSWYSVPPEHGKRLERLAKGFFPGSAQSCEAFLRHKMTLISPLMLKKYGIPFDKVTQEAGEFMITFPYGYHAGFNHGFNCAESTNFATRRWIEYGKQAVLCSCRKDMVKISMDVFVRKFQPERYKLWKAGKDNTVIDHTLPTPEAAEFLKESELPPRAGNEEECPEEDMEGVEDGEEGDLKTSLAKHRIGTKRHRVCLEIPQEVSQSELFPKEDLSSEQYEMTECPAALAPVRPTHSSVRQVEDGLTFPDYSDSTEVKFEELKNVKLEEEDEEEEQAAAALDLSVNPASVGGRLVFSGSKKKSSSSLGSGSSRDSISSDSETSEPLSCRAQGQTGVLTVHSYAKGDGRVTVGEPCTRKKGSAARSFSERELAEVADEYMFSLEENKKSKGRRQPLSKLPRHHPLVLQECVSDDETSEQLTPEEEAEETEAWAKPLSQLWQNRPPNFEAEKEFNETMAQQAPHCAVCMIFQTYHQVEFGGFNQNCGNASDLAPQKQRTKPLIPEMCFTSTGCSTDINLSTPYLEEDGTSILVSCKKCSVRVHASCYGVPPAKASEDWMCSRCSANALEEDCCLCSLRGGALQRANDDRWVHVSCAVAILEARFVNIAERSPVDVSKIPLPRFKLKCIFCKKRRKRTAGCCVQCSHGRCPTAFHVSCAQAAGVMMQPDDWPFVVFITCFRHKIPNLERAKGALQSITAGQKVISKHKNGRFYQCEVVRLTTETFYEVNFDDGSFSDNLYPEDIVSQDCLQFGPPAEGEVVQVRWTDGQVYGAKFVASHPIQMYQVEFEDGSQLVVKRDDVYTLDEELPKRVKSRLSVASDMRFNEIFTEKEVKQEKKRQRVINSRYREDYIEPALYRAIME

[3] = test system: Candida albicans; assay: Inhibition of histone acetyltransferase Rtt109 in Candida albicans assessed as camptothecin-induced DNA damage
[4] = test system: Candida albicans; assay: Inhibition of histone acetyltransferase Rtt109 in Candida albicans assessed as inhibition of H3K56 acetylation
[5] = target: Histone acetyltransferase p300 (Homo sapiens) (UniProt Q09472); assay: (§1) Inhibition of N-terminal 6xHis-Flag epitope-tagged histone acetyltransferase p300 catalytic domain (1195 to 1810) (unknown origin) expressed in Escherichia coli BL21 using (H3-H4)2 peptide and acetyl-coenzyme A as substrate assessed as inhibition of lysine acetylation incubated for 5 mins prior to acetyl-coenzyme A addition measured after 30 mins by ELISA
Procedure, shortened: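 p300 (15 µg/ml) with […] (H3-H4)2 tetramers. Pre-incubated 5 min with compound or DMSO, then started with 15 µM acetyl-CoA. Run 30 min at 30°C. Lysine acetylation detected by ELISA with a polyclonal anti-acetyllysine antibody.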

[6] = target: Histone acetyltransferase p300 (Homo sapiens) (UniProt Q09472); assay: as §1, with “using” for “using (H3-H4)2 peptide and”, “release” for “inhibition”, “coenzyme A” for “lysine acetylation”, “every 2 mins for 10” for “after 30”, “ThioGlo1 assay” for “ELISA”
Procedure, shortened: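 p300 (15 µg/ml) or Gcn5 (3.1 µg/ml, 61 nM) with 15 µM H3n21 peptide. Pre-incubated 5 min at 30°C with compound (up to 100 µM) or DMSO. Started with 30 µM acetyl-CoA. Released CoA quantified every 2 min over the first 10 min. Rates from linear regression of product versus time.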

[7] = target: T2, Histone acetyltransferase SAS2 (Saccharomyces cerevisiae (strain ATCC 204508 / S288c) (Baker's yeast)) (UniProt P40963); assay: Inhibition of Vps75-stimulated recombinant Saccharomyces cerevisiae 6xHis-tagged histone acetyltransferase Rtt109 using H3n21 peptide and acetyl-coenzyme A as substrate assessed as release of coenzyme A at 56 1.3 nM incubated for 5 mins prior to acetyl-coenzyme A addition measured every 2 mins for 10 mins by ThioGlo1 assay relative to control
T2 sequence (whole entry): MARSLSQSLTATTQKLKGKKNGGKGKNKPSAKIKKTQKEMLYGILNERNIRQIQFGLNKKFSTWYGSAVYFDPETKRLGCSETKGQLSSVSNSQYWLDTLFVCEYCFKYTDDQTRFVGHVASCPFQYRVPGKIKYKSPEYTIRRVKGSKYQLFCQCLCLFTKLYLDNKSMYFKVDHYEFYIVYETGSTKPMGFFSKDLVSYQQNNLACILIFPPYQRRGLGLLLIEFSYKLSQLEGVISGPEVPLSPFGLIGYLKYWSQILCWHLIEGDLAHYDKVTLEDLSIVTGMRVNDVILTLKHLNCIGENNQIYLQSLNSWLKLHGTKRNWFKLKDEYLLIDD

[8] = target: Histone acetyltransferase RTT109 (Saccharomyces cerevisiae) (UniProt Q07794); assay: Inhibition of Vps75-stimulated recombinant Saccharomyces cerevisiae 6xHis-tagged histone acetyltransferase Rtt109 using H3n21 peptide as substrate assessed as release of coenzyme A at […] by ThioGlo1 assay relative to control; set-up: scale not given: the % may be the effect or the level left
[9] = target: Histone acetyltransferase RTT109 (Saccharomyces cerevisiae) (UniProt Q07794); assay: Irreversible inhibition of Vps75-stimulated recombinant Saccharomyces cerevisiae 6xHis-tagged histone acetyltransferase Rtt109 using H3n21 peptide as substrate assessed as release of coenzyme A at […] after 4 hrs by 10 fold dilution assay relative to control; set-up: scale not given: the % may be the effect or the level left
[10] = test system: Rtt109 (Saccharomyces cerevisiae); assay: Inhibition of Vps75-stimulated recombinant Saccharomyces cerevisiae 6xHis-tagged histone acetyltransferase Rtt109 using H3n21 peptide and acetyl-coenzyme A as substrate assessed as release of CoA at 0.1 to 1 uM preincubated for 5 mins with H3n21 followed by acetyl-coenzyme A addition measured after …

Histone acetyltransferase p300 (Homo sapiens), sequence (Q09472 whole entry, the tested form may be a part): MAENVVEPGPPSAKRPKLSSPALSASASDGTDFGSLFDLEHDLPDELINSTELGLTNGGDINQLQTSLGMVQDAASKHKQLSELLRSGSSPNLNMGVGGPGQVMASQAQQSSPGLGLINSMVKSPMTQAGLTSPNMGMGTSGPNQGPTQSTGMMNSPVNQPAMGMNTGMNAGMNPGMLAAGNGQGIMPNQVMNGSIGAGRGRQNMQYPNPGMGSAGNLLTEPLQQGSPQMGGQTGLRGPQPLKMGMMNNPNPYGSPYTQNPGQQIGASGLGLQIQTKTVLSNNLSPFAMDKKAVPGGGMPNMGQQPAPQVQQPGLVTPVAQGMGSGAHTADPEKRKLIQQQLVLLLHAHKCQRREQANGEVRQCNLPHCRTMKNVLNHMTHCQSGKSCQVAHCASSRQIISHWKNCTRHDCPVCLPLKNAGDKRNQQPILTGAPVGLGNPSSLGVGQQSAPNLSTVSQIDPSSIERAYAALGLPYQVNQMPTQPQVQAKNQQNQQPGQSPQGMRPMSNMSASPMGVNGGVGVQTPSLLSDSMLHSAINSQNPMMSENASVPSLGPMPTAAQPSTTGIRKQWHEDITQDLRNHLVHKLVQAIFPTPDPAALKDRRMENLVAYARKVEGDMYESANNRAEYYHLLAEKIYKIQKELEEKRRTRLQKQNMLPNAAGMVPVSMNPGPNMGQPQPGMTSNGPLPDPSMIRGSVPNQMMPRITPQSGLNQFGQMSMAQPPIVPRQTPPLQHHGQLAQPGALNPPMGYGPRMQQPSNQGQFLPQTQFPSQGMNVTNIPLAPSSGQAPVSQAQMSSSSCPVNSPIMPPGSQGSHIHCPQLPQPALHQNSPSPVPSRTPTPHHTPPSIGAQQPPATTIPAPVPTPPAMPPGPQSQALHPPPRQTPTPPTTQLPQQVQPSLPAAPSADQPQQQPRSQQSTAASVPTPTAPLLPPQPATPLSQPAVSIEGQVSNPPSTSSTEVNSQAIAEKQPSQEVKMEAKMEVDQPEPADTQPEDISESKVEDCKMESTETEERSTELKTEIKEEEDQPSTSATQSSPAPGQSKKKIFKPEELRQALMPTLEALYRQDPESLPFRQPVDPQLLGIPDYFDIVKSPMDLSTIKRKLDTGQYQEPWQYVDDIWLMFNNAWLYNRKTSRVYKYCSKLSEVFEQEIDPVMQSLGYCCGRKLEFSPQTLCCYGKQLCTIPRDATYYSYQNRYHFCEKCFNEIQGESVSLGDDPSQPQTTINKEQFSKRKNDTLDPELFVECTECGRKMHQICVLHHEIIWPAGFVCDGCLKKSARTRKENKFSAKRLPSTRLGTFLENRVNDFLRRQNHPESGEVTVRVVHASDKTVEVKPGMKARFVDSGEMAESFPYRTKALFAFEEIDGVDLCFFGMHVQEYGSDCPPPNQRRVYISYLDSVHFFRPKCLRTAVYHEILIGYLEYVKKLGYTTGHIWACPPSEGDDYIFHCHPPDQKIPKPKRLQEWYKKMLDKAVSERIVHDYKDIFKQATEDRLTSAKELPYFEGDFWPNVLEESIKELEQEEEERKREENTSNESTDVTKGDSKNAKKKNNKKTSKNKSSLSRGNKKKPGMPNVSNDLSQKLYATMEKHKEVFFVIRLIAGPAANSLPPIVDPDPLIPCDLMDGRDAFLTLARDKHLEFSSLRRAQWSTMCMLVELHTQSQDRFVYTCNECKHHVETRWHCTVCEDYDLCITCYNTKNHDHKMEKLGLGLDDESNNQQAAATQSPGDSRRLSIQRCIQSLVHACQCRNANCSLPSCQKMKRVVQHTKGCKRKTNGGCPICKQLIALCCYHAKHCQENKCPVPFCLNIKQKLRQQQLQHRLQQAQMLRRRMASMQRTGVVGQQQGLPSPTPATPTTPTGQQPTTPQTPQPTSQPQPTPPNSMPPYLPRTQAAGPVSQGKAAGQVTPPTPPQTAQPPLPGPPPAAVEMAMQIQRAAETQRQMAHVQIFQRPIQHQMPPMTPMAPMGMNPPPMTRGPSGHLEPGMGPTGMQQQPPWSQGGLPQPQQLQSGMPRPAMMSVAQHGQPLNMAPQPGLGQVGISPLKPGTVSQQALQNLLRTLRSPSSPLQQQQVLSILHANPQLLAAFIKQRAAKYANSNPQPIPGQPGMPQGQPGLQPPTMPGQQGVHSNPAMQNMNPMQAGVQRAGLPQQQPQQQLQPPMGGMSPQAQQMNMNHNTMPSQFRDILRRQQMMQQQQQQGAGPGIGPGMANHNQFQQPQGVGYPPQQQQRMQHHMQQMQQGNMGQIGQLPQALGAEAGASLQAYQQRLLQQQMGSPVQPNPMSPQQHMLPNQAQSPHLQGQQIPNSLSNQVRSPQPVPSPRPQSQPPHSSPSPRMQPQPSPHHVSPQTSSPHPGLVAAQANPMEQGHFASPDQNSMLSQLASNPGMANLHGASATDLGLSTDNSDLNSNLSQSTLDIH
Histone acetyltransferase RTT109 (Saccharomyces cerevisiae), sequence (Q07794 whole entry, looked up): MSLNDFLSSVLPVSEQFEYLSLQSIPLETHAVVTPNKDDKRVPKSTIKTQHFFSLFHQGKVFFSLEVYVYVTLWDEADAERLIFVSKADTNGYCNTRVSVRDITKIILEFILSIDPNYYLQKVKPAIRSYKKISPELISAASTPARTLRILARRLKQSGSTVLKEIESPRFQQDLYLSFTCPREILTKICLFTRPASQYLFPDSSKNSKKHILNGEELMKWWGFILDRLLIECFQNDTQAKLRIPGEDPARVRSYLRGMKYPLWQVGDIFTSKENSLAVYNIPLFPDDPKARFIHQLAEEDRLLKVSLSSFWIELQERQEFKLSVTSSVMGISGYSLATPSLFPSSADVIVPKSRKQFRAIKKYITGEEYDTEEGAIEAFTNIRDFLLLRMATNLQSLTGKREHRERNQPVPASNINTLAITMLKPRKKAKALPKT

For `CC(C)CC1(c2ccccc2)NC(=O)N(CC(=O)NCc2ccc(Cl)cc2Cl)C1=O` (stereo unspecified), the inhibition [1] was “inactive”.
For `CCC1(c2ccc(F)cc2)NC(=O)N(CC(=O)NCc2ccc(Cl)cc2Cl)C1=O` (stereo unspecified), the inhibition [1] was “inactive”.
For `CCCCC1(c2ccccc2)NC(=O)N(CC(=O)NCc2ccc(Cl)cc2Cl)C1=O` (stereo unspecified), the inhibition [1] was “inactive”.
`CC(C)c1ccc(C2(C)NC(=O)N(CC(=O)N(C)Cc3c(F)cccc3Cl)C2=O)cc1` (stereo unspecified) was tested, and the inhibition [1] was “inactive”.
In the case of `CCC[C@]1(c2ccccc2)NC(=O)N(CC(=O)N(C)Cc2c(F)cccc2Cl)C1=O`, the IC50 [2] is reported as 25 µM, the inhibition [3] is reported as “inactive” and the inhibition [4] is reported as “inactive”. For the same compound, the inhibition [5] was “inactive”, the inhibition [6] was “inactive” and the inhibition [7] was 50%. It also gave an Activity [8] of 47% and an Activity [9] of 33%.
In the case of `CN(Cc1c(F)cccc1Cl)C(=O)CN1C(=O)NC2(CCCCc3ccccc32)C1=O` (stereo unspecified), the inhibition [1] is reported as “inactive”.
With `CCC1(c2ccccc2)NC(=O)N(CC(=O)N(C)Cc2c(F)cccc2Cl)C1=O` (stereo unspecified) the inhibition [10] was “Active”.
In the case of `CCCC1(c2ccccc2)NC(=O)N(Cc2ccc(F)cc2Cl)C1=O` (stereo unspecified), the inhibition [1] is reported as “inactive”.
With `CCCC1(c2ccccc2)NC(=O)N(Cc2c(F)cccc2Cl)C1=O` (stereo unspecified) the inhibition [1] was “inactive”.
